ChEMBL document CHEMBL5653631, “A Potent and Selective ULK1 Inhibitor Suppresses Autophagy and Sensitizes Cancer Cells to Nutrient Stress” (iScience, 2018)

Legend:
[1] = target: Calcium/calmodulin-dependent protein kinase kinase 2 (Homo sapiens) (UniProt Q96RR4); test: Inhibition of human recombinant CaMKK2 at 40 nM in presence of ATP by radiometric assay relative to control
[2] = target: T1, Serine/threonine-protein kinase A-Raf (Homo sapiens) (UniProt P10398); test: Inhibition of human recombinant ARAF at 40 nM related to control ULK1
T1 sequence (whole entry): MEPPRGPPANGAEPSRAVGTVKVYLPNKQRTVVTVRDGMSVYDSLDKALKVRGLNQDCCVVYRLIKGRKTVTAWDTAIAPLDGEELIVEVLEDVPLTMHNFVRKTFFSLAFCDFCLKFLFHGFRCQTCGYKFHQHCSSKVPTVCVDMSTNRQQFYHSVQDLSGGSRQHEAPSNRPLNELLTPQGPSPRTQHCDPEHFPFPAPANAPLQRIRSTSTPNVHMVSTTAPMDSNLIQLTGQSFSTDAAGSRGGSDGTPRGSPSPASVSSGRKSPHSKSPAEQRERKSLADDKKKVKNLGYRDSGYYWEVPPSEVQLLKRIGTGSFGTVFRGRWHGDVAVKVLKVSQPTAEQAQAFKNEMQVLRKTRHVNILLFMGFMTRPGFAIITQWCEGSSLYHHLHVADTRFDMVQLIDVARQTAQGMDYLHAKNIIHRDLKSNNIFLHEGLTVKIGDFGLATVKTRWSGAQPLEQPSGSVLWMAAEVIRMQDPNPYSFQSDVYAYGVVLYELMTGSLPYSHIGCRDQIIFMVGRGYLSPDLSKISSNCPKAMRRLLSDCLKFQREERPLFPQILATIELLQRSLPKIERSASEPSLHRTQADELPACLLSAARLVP
Outline: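 Radiometric activity assays in a panel of 327 human recombinant kinases, each run in duplicate at one inhibitor concentration. Activity remaining is expressed as percent of vehicle control, and percent inhibition is calculated as 100% minus percent activity remaining.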

[3] = target: T2, Dual specificity tyrosine-phosphorylation-regulated kinase 2 (Homo sapiens) (UniProt Q92630); test: Inhibition of human recombinant DYRK2 at 40 nM related to control ULK1
T2 sequence (whole entry): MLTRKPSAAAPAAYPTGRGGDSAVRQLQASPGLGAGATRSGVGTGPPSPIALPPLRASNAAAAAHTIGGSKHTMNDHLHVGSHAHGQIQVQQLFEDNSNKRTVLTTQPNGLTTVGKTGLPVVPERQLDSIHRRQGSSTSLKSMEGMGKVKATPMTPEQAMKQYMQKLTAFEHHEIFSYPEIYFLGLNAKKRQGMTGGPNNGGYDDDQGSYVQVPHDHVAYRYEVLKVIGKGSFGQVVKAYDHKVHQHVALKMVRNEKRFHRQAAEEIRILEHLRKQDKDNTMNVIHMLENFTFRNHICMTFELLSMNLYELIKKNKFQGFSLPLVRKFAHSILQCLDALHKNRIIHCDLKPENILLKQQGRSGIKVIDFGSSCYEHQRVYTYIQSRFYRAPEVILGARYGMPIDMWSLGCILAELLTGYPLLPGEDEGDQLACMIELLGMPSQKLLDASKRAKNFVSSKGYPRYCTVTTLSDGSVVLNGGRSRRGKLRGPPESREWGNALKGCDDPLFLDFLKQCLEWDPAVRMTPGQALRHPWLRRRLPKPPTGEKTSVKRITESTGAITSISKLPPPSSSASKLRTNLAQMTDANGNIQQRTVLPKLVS

[4] = target: Tyrosine-protein kinase JAK1 (Homo sapiens) (UniProt P23458); test: Inhibition of human recombinant JAK1 at 40 nM related to control ULK1
Sequence of Tyrosine-protein kinase JAK1 (Homo sapiens) (P23458 whole entry): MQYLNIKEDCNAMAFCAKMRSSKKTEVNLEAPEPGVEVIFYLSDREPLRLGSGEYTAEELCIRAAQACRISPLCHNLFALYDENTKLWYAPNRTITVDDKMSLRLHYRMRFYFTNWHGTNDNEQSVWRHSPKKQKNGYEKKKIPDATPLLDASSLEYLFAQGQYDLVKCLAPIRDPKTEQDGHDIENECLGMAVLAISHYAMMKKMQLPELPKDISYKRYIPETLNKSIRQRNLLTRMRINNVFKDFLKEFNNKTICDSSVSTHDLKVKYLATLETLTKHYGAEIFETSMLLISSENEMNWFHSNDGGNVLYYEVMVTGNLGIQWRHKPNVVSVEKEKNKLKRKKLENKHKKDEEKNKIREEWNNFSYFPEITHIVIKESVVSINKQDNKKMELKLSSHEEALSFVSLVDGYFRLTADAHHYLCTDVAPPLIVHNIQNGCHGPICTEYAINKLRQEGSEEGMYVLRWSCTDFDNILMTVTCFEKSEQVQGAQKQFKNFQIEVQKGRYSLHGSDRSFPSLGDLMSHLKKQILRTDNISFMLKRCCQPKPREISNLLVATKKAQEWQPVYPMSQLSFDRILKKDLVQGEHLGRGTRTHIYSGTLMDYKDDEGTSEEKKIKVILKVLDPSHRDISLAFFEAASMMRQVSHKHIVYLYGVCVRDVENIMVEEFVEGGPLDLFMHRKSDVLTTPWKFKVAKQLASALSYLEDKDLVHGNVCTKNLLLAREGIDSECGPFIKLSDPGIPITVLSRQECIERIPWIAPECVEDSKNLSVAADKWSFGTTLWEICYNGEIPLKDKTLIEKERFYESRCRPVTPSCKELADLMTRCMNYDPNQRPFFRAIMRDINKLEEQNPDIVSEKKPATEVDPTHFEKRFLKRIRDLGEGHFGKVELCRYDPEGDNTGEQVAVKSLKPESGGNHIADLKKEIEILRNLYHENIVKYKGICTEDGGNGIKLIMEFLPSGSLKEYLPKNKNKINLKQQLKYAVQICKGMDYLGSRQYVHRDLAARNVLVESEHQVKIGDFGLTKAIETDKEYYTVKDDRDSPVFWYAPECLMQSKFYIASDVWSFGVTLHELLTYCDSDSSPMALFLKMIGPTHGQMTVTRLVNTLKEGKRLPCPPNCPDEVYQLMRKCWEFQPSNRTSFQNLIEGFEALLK

[5] = target: Platelet-derived growth factor receptor beta (Homo sapiens) (UniProt P09619); test: Inhibition of human recombinant PDGFRb at 40 nM related to control ULK1
Sequence of Platelet-derived growth factor receptor beta (Homo sapiens) (P09619 whole entry): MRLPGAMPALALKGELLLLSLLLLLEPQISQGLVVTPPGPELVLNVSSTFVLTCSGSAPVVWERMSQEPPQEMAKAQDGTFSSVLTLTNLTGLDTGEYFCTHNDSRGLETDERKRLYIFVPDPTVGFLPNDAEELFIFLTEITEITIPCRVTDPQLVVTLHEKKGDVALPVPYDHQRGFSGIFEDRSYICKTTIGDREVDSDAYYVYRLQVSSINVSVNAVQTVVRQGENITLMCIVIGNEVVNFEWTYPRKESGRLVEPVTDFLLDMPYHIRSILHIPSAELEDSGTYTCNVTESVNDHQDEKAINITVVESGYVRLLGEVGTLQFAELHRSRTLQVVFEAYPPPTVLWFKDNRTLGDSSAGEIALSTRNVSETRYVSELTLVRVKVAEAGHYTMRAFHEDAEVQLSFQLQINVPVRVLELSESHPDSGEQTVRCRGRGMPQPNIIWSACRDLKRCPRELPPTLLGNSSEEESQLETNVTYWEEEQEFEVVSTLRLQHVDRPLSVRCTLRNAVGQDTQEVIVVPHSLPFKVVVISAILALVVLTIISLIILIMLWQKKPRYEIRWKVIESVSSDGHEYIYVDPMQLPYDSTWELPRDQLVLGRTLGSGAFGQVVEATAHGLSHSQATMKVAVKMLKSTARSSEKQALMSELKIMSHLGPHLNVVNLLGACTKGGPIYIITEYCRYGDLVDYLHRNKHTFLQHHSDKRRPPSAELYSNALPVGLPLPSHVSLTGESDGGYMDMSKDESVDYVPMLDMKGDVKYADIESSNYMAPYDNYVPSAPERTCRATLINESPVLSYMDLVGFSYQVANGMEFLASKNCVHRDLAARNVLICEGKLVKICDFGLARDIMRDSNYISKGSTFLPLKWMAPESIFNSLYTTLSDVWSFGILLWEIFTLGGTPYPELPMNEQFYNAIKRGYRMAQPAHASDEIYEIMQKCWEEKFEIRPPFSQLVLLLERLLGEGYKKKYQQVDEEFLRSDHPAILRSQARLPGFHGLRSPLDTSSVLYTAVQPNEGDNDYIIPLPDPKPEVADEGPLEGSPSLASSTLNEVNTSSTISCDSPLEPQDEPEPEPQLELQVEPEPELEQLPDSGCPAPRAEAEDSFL

[6] = target: T3, Serine/threonine-protein kinase TAO1 (Homo sapiens) (UniProt Q7L7X3); test: Inhibition of human recombinant TAO1 at 15 nM in presence of ATP by radiometric assay relative to control
T3 sequence (whole entry): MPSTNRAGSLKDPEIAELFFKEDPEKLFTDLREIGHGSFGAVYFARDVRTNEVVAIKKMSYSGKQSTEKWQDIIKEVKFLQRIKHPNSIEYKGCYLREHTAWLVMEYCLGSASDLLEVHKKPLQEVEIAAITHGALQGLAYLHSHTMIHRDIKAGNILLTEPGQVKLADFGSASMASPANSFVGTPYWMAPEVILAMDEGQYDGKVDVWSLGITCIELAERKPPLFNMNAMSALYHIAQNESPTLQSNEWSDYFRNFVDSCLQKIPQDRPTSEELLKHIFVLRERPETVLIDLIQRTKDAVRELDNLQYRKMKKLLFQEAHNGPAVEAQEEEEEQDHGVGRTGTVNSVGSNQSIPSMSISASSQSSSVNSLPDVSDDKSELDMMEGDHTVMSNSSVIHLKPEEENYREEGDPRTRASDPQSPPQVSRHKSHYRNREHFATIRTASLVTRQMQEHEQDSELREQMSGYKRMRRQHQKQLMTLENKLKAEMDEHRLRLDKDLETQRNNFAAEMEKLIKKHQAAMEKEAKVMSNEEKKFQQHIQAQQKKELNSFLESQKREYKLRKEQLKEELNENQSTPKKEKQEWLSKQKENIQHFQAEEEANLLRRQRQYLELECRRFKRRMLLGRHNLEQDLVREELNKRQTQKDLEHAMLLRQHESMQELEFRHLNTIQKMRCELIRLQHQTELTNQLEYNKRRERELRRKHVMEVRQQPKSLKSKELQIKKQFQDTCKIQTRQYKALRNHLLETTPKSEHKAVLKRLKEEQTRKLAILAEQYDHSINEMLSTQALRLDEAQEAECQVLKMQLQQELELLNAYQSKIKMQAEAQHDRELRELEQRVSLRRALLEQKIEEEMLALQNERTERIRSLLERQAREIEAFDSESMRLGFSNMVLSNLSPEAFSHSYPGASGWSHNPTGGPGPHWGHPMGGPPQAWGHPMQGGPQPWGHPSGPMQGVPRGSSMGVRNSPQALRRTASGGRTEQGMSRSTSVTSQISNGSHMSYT

[7] = target: Serine/threonine-protein kinase tousled-like 2 (Homo sapiens) (UniProt Q86UE8); test: Inhibition of human recombinant TLK2 at 15 nM in presence of ATP by radiometric assay relative to control
Sequence of Serine/threonine-protein kinase tousled-like 2 (Homo sapiens) (Q86UE8 whole entry, looked up): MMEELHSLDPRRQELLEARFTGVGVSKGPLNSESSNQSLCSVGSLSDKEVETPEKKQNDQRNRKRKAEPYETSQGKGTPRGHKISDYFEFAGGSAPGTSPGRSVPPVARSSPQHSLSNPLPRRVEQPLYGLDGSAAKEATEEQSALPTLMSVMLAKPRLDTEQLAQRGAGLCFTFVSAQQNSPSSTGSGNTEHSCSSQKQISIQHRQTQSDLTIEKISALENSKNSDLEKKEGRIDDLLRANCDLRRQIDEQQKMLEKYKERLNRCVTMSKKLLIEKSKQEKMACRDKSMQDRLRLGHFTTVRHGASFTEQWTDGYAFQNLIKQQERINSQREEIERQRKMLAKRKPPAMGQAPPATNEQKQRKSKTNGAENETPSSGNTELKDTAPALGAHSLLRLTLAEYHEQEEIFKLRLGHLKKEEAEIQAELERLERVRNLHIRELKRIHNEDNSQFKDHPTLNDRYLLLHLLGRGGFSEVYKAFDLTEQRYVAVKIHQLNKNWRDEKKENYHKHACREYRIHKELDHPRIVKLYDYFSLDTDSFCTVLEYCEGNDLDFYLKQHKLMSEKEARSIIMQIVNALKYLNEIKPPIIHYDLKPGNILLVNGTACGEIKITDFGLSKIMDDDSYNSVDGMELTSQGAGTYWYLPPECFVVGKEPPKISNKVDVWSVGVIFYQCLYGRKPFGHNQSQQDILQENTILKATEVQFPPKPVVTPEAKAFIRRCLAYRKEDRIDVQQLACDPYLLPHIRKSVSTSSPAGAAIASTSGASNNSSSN

[8] = target: Receptor tyrosine-protein kinase erbB-4 (Homo sapiens) (UniProt Q15303); test: Inhibition of human recombinant ErbB4 at 15 nM related to control ULK1
Sequence of Receptor tyrosine-protein kinase erbB-4 (Homo sapiens) (Q15303 whole entry): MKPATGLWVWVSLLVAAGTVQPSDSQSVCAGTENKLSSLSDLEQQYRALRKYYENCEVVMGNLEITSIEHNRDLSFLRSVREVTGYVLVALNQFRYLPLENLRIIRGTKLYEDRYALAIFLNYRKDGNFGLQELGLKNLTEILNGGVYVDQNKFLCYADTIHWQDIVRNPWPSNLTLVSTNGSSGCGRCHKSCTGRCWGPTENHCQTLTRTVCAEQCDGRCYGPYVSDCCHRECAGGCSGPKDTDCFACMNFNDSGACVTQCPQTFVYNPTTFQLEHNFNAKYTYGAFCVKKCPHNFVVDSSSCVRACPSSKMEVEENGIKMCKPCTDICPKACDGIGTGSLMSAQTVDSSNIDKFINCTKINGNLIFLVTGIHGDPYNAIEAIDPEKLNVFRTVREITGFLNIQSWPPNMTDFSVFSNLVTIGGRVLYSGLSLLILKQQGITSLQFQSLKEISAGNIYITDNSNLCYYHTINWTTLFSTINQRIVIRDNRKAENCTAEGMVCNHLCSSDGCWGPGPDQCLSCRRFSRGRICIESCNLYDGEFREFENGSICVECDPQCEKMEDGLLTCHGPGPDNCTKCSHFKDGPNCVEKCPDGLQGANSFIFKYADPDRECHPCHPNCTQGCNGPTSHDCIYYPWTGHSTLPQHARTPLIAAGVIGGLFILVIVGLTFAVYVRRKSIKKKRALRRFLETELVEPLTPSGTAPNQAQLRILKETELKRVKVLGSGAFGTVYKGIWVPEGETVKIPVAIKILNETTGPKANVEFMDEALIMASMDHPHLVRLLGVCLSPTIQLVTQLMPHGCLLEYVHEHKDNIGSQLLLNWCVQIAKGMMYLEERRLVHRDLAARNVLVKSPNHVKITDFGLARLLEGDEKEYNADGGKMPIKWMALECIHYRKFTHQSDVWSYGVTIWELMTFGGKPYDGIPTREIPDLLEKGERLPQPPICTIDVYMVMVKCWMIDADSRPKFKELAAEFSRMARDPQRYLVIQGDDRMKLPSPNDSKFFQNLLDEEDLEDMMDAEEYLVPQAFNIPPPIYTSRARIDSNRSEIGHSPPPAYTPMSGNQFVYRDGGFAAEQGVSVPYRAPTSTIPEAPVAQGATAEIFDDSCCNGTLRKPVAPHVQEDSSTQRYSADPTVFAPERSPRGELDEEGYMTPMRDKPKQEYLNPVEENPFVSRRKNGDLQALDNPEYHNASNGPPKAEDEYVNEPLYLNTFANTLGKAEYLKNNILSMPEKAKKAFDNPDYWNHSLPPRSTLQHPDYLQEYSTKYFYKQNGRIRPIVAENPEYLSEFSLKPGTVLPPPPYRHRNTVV

Sequence of Calcium/calmodulin-dependent protein kinase kinase 2 (Homo sapiens) (Q96RR4 2-588 limits assumed): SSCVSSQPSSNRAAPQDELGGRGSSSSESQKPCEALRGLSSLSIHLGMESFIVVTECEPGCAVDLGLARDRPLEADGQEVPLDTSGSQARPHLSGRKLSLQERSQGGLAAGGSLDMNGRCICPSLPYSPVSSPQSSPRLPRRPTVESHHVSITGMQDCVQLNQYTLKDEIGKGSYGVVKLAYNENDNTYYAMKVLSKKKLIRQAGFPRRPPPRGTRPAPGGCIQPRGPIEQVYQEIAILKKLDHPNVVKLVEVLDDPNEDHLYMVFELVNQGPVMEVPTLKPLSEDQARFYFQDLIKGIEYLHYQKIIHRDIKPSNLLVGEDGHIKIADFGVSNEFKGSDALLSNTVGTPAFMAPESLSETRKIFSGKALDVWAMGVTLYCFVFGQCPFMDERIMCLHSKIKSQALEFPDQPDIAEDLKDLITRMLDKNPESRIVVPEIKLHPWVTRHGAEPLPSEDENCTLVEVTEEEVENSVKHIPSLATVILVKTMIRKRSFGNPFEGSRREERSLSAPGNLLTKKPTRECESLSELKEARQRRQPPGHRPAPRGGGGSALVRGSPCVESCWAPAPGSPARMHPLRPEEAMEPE

Structure (SMILES)	inhibition [1]	fold change (FC) [2]	fold change (FC) [3]	fold change (FC) [4]	fold change (FC) [5]	inhibition [6]	inhibition [7]	fold change (FC) [8]
O=C(N[C@@H](C1CC1)C(F)(F)F)c1cc(-c2cnn3cc(-c4ccc(F)cc4)cnc23)cs1	0%	0	0.15	0	0.07			
CC(C)[C@H](NC(=O)c1cc(-c2cnn3cc(-c4ccc(OCCN5CCCCC5)cc4)cnc23)cs1)C(F)(F)F						0%	3%	0
